Data on five molecules can be found in ChEMBL document CHEMBL3997796 (J Med Chem, 2017).

Calls of active or inactive are those of the source. The rule behind the calls is not given here.

Series [1] concerns the target T1, Autotaxin (Homo sapiens, UniProt Q13822). Nature of the series: Inhibition of ATX (unknown origin) expressed in human A2058 cells assessed as inhibition of LPC-induced cell invasion at 10 uM after 20 hrs by calcein-AM dye based matrigel-mediated Boyden chamber assay.
The subject of series [2] is 4T1. Nature of the series: Growth inhibition of mouse 4T1 cells at 3 uM after 48 hrs by CellTiter blue assay. The series is classed as cell-based. The following applies: 4t1, 48 h. A general note: Alamar Blue is a resazurin reagent that responds to reducing activity.
Another series deals with Autotaxin (Mus musculus) (UniProt Q9R1E6). As to the kind of experiment: Inhibition of ATX in paclitaxel-resistant mouse 4T1 cells assessed as potentiation of paclitaxel-induced antiproliferative activity by measuring reduction in cell viability at 5 uM measured after 3 days by CellTiter blue assay. In short, it runs like this: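 Paclitaxel-resistant 4T1-TaxR (stepwise PT 40, 100, 200 nM) grown as mammospheres, 3.5 × 10^3 cells/well in serum-free RPMI with N-2, 20 ng/mL FGF and EGF, 4 days; spheres treated 3 days with 100 nM PT with or without inhibitor at 5 μM; CellTiter Blue; quadruplicate, three experiments.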

Series [3] deals with 4T1. As to the kind of experiment: Growth inhibition of mouse 4T1 cells up to 10 uM after 48 hrs by CellTiter blue assay. The following applies: 4t1, 48 h. The series is classed as cell-based.
Series [4] deals with Lysophosphatidic acid receptor 4 (Homo sapiens) (UniProt Q99677). As to the kind of experiment: Agonist activity at LPA4 receptor (unknown origin) expressed in CHO cells assessed as increase in intracellular calcium level up to 10 uM measured every 3.42 secs for 70 secs by Fura-2-AM dye based fluorescence assay. The series is classed as functional, cell-based.
Lysophosphatidic acid receptor 4 (Homo sapiens), sequence (Q99677 whole entry): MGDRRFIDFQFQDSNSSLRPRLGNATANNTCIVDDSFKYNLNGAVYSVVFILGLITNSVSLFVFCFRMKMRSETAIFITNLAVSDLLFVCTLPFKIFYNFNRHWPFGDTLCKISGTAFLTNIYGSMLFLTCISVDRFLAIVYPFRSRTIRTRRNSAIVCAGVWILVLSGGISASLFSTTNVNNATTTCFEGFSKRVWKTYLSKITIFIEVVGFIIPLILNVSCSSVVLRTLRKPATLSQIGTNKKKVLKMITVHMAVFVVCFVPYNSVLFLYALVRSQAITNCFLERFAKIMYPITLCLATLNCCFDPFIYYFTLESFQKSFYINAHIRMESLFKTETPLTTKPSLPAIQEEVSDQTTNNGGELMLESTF
Series [5] concerns the target T1, Autotaxin. Nature of the series: Inhibition of ATX (unknown origin) expressed in human A2058 cells assessed as inhibition of LPC-induced cell invasion after 20 hrs by calcein-AM dye based matrigel-mediated Boyden chamber assay.
The target of series [6] is Lysophosphatidic acid receptor 2 (Homo sapiens) (UniProt Q9HBW0). Nature of the series: Agonist activity at LPA2 receptor (unknown origin) expressed in MEF cells assessed as increase in intracellular calcium level up to 10 uM measured every 3.42 secs for 70 secs by Fura-2-AM dye based fluorescence assay. The series is classed as functional, cell-based. In general terms: Calcium flux is commonly read through the fluorescence of an indicator in the cells.
Lysophosphatidic acid receptor 2 (Homo sapiens), sequence (Q9HBW0 whole entry): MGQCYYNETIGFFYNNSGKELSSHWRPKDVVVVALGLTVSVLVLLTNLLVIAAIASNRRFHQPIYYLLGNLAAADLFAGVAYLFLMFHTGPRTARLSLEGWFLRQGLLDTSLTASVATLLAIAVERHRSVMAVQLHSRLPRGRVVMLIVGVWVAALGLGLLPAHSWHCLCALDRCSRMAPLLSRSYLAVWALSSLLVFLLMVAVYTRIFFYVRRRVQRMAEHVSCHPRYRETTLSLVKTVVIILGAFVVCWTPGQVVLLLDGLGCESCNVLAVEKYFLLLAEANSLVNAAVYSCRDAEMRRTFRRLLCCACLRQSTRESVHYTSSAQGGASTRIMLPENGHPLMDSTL

Series [7] addresses T2, Lysophosphatidic acid receptor 3 (Homo sapiens) (UniProt Q9UBY5).
T2 sequence (whole entry): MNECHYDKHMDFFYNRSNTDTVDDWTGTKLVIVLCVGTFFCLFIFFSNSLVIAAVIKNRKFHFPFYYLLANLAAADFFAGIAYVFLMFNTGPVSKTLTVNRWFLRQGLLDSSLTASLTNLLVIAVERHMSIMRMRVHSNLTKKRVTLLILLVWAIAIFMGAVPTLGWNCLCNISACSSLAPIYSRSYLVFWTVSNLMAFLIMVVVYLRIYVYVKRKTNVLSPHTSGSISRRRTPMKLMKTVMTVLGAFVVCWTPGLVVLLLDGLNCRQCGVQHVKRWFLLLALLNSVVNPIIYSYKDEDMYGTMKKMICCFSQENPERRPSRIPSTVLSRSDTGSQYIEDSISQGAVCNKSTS
As to the kind of experiment: Agonist activity at LPA3 receptor (unknown origin) expressed in rat RH7777 cells assessed as increase in intracellular calcium level up to 10 uM measured every 3.42 secs for 70 secs by Fura-2-AM dye based fluorescence assay. The series is classed as functional, cell-based.

Series [8] concerns the target Lysophosphatidic acid receptor 4 (Homo sapiens) (UniProt Q99677). Nature of the series: Antagonist activity at LPA4 receptor (unknown origin) expressed in CHO cells assessed as inhibition of LPA-induced intracellular calcium level up to 100 uM measured every 3.42 secs for 70 secs by Fura-2-AM dye based fluorescence assay. The series is classed as functional, cell-based.

Series [9] concerns the target Lysophosphatidic acid receptor 5 (Homo sapiens) (UniProt Q9H1C0). As to the kind of experiment: Antagonist activity at FLAG-tagged LPA5 receptor (unknown origin) expressed in rat B103 cells assessed as inhibition of LPA-induced intracellular calcium level up to 100 uM measured every 3.42 secs for 70 secs by Fura-2-AM dye based fluorescence assay. The series is classed as functional, cell-based.

For series [10], the target named is T3, Ectonucleotide pyrophosphatase/phosphodiesterase family member 7 (Homo sapiens) (UniProt Q6UWV6).
T3 sequence (whole entry): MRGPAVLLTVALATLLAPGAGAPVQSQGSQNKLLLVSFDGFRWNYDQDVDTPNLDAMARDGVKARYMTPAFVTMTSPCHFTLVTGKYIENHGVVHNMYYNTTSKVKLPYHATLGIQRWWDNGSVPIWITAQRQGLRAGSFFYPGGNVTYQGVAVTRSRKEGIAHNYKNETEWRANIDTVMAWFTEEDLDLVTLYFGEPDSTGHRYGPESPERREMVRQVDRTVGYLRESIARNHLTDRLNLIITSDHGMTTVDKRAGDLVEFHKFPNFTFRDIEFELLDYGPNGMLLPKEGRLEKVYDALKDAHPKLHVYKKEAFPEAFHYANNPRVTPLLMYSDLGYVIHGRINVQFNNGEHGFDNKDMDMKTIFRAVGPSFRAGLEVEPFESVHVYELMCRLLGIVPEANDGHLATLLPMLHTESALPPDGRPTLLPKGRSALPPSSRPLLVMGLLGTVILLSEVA
Nature of the series: Inhibition of ENPP7 (unknown origin) using pNPPC as substrate measured every 2 mins for 1 hr by […]. In a few lines: (§1)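 10 nM ENPP6 or ENPP7, 10 μM pNPPC, compound 0–10 μM, triplicate; ENPP6 buffer 100 mM Tris, 500 mM NaCl, 0.05% Triton pH 9.0; ENPP7 buffer 50 mM Tris, 150 mM NaCl, 10 mM taurocholate pH 8.5; 405 nm absorbance every 2 min for 1 h.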

Series [11] is described as follows: Stability in mouse 4T1 cells assessed as parent compound remaining at 10 uM after 40 hrs by LC-MS/MS method. The series is classed as ADME, cell-based. The following applies: read-out: Stability. In short, it runs like this: (§2)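 4T1 cells (1 × 10^4/well) attached overnight, then 10 μM compound in DMEM with 1% charcoal-stripped FBS (0.1% DMSO final); quadruplicate samples at 0, 16, 40 h, centrifuged, diethyl ether extracted twice, LC-MS/MS peak areas normalized to 0 h.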

The target in series [12] is Lysophosphatidic acid receptor 2 (Homo sapiens) (UniProt Q9HBW0). Nature of the series: Antagonist activity at LPA2 receptor (unknown origin) expressed in MEF cells assessed as inhibition of LPA-induced intracellular calcium level up to 100 uM measured every 3.42 secs for 70 secs by Fura-2-AM dye based fluorescence assay. The series is classed as functional, cell-based.

Series [13] concerns the target T1, Autotaxin. Nature of the series: Inhibition of recombinant human C-terminal FLAg-tagged ATX nucleotide pyrophosphate phosphatase activity expressed in baculovirus infected sf9 cells using pNP-TMP as substrate measured every 2 mins for 1 hr by fluorescence assay.
Series [14] has as its target T1, Autotaxin. As to the kind of experiment: Competitive inhibition of recombinant human C-terminal FLAg-tagged ATX expressed in baculovirus infected sf9 cells using varying levels of FRET based FS-3 substrate at 0.5 to 2 times IC50 measured every 2 mins for 1 hr by Michaelis-Menten plot analysis.
For series [15], the target named is T2, Lysophosphatidic acid receptor 3 (Homo sapiens). Nature of the series: Antagonist activity at LPA3 receptor (unknown origin) expressed in rat RH7777 cells assessed as inhibition of LPA-induced intracellular calcium level up to 100 uM measured every 3.42 secs for 70 secs by Fura-2-AM dye based fluorescence assay. The series is classed as functional, cell-based.

Series [16] addresses T4, Lysophosphatidic acid receptor 1 (Homo sapiens, UniProt Q92633). As to the kind of experiment: Antagonist activity at LPA1 receptor (unknown origin) expressed in rat RH7777 cells assessed as inhibition of LPA-induced intracellular calcium level up to 100 uM measured every 3.42 secs for 70 secs by Fura-2-AM dye based fluorescence assay relative to LPA. The series is classed as functional, cell-based.

In series [17] the target is T4, Lysophosphatidic acid receptor 1. As to the kind of experiment: Agonist activity at LPA1 receptor (unknown origin) expressed in rat RH7777 cells assessed as increase in intracellular calcium level up to 10 uM measured every 3.42 secs for 70 secs by Fura-2-AM dye based fluorescence assay. The series is classed as functional, cell-based.
Series [18] in a line: Stability in mouse 4T1 cells assessed as parent compound remaining at 10 uM after 16 hrs by LC-MS/MS method. The series is classed as ADME, cell-based. The following applies: read-out: Stability. In short, it runs like this:
as §2

In series [19] the target is Lysophosphatidic acid receptor 5 (Homo sapiens) (UniProt Q9H1C0). As to the kind of experiment: Agonist activity at FLAG-tagged LPA5 receptor (unknown origin) expressed in rat B103 cells assessed as increase in intracellular calcium level up to 10 uM measured every 3.42 secs for 70 secs by Fura-2-AM dye based fluorescence assay. The series is classed as functional, cell-based.
Lysophosphatidic acid receptor 5 (Homo sapiens), sequence (Q9H1C0 whole entry): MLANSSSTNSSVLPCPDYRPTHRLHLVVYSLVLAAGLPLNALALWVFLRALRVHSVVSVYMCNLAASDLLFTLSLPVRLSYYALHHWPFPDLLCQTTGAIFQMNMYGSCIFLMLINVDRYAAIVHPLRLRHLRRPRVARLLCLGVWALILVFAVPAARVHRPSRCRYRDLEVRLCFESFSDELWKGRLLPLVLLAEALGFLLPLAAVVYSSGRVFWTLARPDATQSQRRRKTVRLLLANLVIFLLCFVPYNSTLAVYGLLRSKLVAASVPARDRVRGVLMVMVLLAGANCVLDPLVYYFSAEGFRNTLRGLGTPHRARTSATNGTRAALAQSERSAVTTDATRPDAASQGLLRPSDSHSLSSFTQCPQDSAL

Series [20] concerns the target T5, Glycerophosphocholine cholinephosphodiesterase ENPP6 (Homo sapiens) (UniProt Q6UWR7).
T5 sequence (whole entry): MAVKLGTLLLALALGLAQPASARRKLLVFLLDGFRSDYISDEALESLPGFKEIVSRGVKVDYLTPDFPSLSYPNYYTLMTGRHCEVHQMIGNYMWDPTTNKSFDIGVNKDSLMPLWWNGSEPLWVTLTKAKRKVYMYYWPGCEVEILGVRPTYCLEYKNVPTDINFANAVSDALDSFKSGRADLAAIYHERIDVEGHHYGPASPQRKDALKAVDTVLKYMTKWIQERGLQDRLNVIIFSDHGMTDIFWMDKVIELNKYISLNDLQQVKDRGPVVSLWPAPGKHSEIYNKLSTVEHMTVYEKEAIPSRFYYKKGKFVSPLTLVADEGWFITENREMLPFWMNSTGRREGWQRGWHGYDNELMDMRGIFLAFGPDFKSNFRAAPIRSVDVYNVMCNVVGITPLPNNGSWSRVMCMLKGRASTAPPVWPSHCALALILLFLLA
As to the kind of experiment: Inhibition of ENPP6 (unknown origin) using pNPPC as substrate measured every 2 mins for 1 hr by […]. In short, it runs like this:
as §1

Series [21] has as its target T4, Lysophosphatidic acid receptor 1. Nature of the series: Antagonist activity at LPA1 receptor (unknown origin) expressed in rat RH7777 cells assessed as inhibition of LPA-induced intracellular calcium level measured every 3.42 secs for 70 secs by Fura-2-AM dye based fluorescence assay. The following applies: read-out: IC50. The series is classed as functional, cell-based.

The subject of the next series is B16-F10. As to the kind of experiment: Antitumor activity against mouse B16F10 cells implanted in C57BL/6 mouse assessed as reduction in metastatic tumor nodules on lungs at 1 mg/kg, ip administered daily up to 10 days measured on day 21. The series is classed as functional, organism-based. In a few lines:
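C57BL/6 mice, 8–12 weeks, given 1 × 10^5 B16F10 cells by tail vein; 1 mg/kg i.p. daily from day 0 (before inoculation) to day 10, vehicle PBS with 1% DMSO and 50 μM charcoal-stripped mouse serum albumin; sacrifice day 21, lung nodules counted; one-way ANOVA with Bonferroni.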

T4 sequence (Q92633 whole entry): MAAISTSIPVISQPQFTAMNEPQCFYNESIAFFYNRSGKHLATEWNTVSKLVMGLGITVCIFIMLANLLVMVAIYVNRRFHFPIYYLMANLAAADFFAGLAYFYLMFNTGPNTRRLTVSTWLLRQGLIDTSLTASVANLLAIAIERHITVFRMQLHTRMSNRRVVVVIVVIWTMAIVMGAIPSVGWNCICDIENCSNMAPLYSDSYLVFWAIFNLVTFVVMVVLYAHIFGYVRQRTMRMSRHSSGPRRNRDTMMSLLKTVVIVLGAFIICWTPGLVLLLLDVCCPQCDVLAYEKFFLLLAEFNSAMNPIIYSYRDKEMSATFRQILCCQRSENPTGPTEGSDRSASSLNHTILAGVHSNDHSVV

In general, inhibition refers to how much of the control response was suppressed. Take `CCCCCCCCCCCCCCCc1ccc(CP(=O)(O)O)cc1`: on Autotaxin [1], the inhibition entry is “Active”. Moreover, the Activity entry is “Toxic” with 4T1 [2] and “Non-Toxic” with 4T1 [3]. On Autotaxin (Mus musculus), the inhibition was 25 to 30%.

A word on the Emax: it is the greatest response seen or fitted, relative to the assay's reference. For orientation: IC50 means the concentration that gives 50% inhibition. Take `O=C(Nc1cc(F)c(Cl)c(F)c1)c1cc(S(=O)(=O)N2CCOCC2)c(Cl)cc1Cl`: the outcome in series [4], in series [6], in [7], in series [17] and in series [19] was inactive. For the same molecule, the inhibition entry on Autotaxin [5] is “Dose-dependent effect”. The inhibition entry (in series [8]; in series [9]; in series [10]; in series [12]; on Autotaxin [13]; in [15]) was “inactive” each time. In addition, the inhibition result in [20] is “inactive”. Besides, the remaining at 40 h, 10 µM in series [11] is 108%. The inhibition entry on Autotaxin [1] and at Autotaxin [14] was “Active” throughout. In addition, the Emax in [16] stood at 51%. In addition, the remaining at 16 h, 10 µM in [18] was determined as 101%. The Activity result with 4T1 [3] is recorded as “Non-Toxic”. For the same molecule, the IC50 in series [21] lay within 6 to 6.12 µM.

In the case of `O=C(Nc1cc(Cl)c(F)c(Cl)c1)c1cc(S(=O)(=O)N2CCOCC2)c(Cl)cc1Cl`, the outcome in series [4], in [6], in series [7], in [17] and in series [19] was inactive. Further, the inhibition result (in [8]; in series [9]; in [10]; in series [12]; at Autotaxin [13]; in series [15]) was “inactive” in each case. Also, the inhibition result in [20] was “inactive”. The inhibition entry at Autotaxin [14] is “Active”. Moreover, the Emax in series [16] was 50%. For the same molecule, in [21], the IC50 is 18 to 18.4 µM.

Consider `O=C(Nc1cc(F)c(F)c(F)c1)c1cc(S(=O)(=O)N2CCOCC2)c(Cl)cc1Cl`, for which the result in [4], in series [6], in series [7], in series [17] and in [19] was inactive. Also, the result with B16-F10 was Active. The inhibition result was “Dose-dependent effect” on Autotaxin [5] and 25 to 30% on Autotaxin (Mus musculus). Moreover, the inhibition entry (in series [8]; in series [9]; in series [10]; in series [12]; at Autotaxin [13]; in series [15]) was “inactive” throughout. Moreover, the inhibition entry in series [20] was “inactive”. For the same molecule, the inhibition result on Autotaxin [1] and on Autotaxin [14] was “Active” throughout. Besides, the Emax in series [16] was found to be 46.1%. Moreover, the Activity entry with 4T1 [3] was “Non-Toxic”. Further, the IC50 in series [21] lay within 14 to 14.5 µM.

As to `O=C(Nc1ccc(F)c(F)c1)c1cc(S(=O)(=O)N2CCOCC2)c(Cl)cc1Cl`, the inhibition entry at Autotaxin [5] is “Dose-dependent effect”. Also, the inhibition result (in series [10]; at Autotaxin [13]; in series [20]) was “inactive” throughout. Further, the inhibition result at Autotaxin [1] and at Autotaxin [14] was “Active” in each case.
